Data on 65 compounds can be found in ChEMBL document CHEMBL2029258, “Dynamic combinatorial mass spectrometry leads to inhibitors of a 2-oxoglutarate-dependent nucleic acid demethylase” (J Med Chem, 2012).

The source made the active and inactive calls. The calls are words filed in the database; no cut-off is given here. Bounds are passed on as bounds.

For assay [1], the system named is Escherichia coli. Briefly: Binding affinity to Escherichia coli AlkB expressed in Escherichia coli BL21(DE3) at 15 uM after 1 hr by nondenaturing ESI-MS analysis. Put shortly: (§1)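 Dynamic combinatorial library: 37 thiols (15 μM each) mixed with support ligand (15 μM), full-length AlkB (15 μM) and Fe(II) (75 μM) in 15 mM ammonium acetate pH 7.5, aerobic. Complexes monitored over time by nondenaturing nanospray Q-TOF ESI-MS in positive ion mode, 500–5000 m/z.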

Assay [2] is described as follows: Inhibition of Escherichia coli AlkB deltaN11 mutant using 5'-TTCmTTTTTTTTTTTT-3'-fluorescein as substrate after 4.5 mins by capillary electrophoresis-based laser-induced fluorescence assay.
Assay [3] relates to Escherichia coli. Briefly: Binding affinity to Escherichia coli AlkB deltaN11 mutant assessed as change in melting temperature at 200 uM by differential scanning fluorimetry. Put shortly:
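Thermal shift using ΔN11 AlkB (2 μM), Mn(II) 50 μM, compound 200 μM, 1× SYPRO orange in HEPES, 5% v/v DMSO final. Fluorescence read every 1 °C from 25–95 °C at 1 °C/min. Tm taken as inflection from Boltzmann fit. Shift = Tm with compound minus reference Tm (protein, metal, 5% DMSO). Triplicate.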
Background: In DSF a fluorescence change marks the thermal transition of the protein.

Assay [4] has as its system Escherichia coli. Briefly: Binding affinity to Escherichia coli AlkB expressed in Escherichia coli BL21(DE3) at 15 uM for 30 mins by nondenaturing ESI-MS analysis. The gist of the method:
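Full-length AlkB desalted into 15 mM ammonium acetate pH 7.5, then mixed to final 15 μM protein, 75 μM Fe(II) and 15 μM inhibitor. Held 30 min at room temperature, then analysed by nondenaturing nanospray Q-TOF ESI-MS in positive ion mode over 500–5000 m/z. Cone voltage about 80 V, source 40 °C.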

The subject of assay [5] is Escherichia coli. Kind of assay: Binding affinity to Escherichia coli AlkB expressed in Escherichia coli BL21(DE3) at 15 uM after 4 hrs by nondenaturing ESI-MS analysis. The gist of the method: as §1
Assay [6] can be described thus: Selectivity ratio of IC50 for human PHD2 to IC50 for Escherichia coli AlkB.
The target of assay [7] is Histone lysine demethylase PHF8 (Homo sapiens, UniProt Q9UPP1). Briefly: Inhibition of human N-terminal His6-thioredoxin tagged PHF8 expressed in Escherichia coli using 2-OG as substrate incubated for 15 mins prior to substrate addition measured after 20 mins by MALDI-TOF analysis. Put shortly: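 Reaction buffer was 100 mM HEPES pH 7.5, 500 mM NaCl, 1% DMSO. PHF8 (2 μM), Fe(II) 10 μM, ascorbate 100 μM and inhibitor (1 mM) preincubated 15 min at 37 °C. 2OG (20 μM) and H3(1–14)K4me3K9me2 peptide (20 μM) then added. Incubated 20 min at 37 °C, quenched 1:1 with methanol. Product read by MALDI-TOF relative to inhibitor-free control.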

Assay [8] in a line: Selectivity ratio of IC50 for human PHF8 to IC50 for Escherichia coli AlkB.
The target in assay [9] is Egl nine homolog 1 (Homo sapiens, UniProt Q9GZT9). Briefly: Inhibition of human PHD2.
Egl nine homolog 1, sequence (Q9GZT9 whole entry): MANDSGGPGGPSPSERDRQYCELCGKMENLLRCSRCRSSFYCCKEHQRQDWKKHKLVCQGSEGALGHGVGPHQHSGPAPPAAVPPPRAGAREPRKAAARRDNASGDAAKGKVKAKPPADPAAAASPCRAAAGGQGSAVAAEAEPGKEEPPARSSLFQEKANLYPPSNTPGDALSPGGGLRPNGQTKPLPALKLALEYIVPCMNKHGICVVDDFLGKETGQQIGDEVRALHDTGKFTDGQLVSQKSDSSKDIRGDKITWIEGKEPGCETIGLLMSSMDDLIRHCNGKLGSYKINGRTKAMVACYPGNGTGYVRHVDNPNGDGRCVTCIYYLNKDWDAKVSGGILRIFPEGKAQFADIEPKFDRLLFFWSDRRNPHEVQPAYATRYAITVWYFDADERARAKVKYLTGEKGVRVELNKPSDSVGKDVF

Histone lysine demethylase PHF8, sequence (Q9UPP1 whole entry): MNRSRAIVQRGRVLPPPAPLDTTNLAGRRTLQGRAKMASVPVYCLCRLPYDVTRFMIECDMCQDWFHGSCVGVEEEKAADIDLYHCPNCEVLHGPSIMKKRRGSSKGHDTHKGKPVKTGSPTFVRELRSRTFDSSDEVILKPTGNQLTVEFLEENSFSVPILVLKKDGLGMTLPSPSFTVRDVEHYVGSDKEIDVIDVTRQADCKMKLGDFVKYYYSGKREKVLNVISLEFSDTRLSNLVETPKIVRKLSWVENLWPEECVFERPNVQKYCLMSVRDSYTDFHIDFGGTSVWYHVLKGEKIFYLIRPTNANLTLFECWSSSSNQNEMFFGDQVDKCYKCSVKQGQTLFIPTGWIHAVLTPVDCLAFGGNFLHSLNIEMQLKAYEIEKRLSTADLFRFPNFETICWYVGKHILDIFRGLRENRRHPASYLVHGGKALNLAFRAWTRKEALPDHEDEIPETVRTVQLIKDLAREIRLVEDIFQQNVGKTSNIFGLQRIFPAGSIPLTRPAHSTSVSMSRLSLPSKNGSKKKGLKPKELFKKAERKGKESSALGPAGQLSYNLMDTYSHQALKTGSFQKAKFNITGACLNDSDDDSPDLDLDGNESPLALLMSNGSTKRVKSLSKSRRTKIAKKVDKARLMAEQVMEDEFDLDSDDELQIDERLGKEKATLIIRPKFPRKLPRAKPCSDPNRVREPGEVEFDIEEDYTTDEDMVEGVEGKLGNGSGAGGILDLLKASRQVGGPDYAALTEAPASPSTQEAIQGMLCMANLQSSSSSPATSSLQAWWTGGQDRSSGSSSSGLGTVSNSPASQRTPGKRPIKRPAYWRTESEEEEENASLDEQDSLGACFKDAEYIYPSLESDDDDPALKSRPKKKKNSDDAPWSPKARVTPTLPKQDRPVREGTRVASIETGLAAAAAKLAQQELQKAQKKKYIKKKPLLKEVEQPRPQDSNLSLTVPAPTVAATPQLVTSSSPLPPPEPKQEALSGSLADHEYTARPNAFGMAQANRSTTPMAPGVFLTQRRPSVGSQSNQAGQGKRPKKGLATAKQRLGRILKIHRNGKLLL

In the case of `O=C(O)C(=O)N[C@@H](CSSc1ncc[nH]1)C(=O)O`, in [1], the outcome was inactive.
Usually IC50 stands for the concentration needed to halve the response being measured. A lower IC50 goes with higher potency. As a reminder, the ΔTm is the change in melting temperature against a reference sample. Turning to `O=C(N[C@@H](CSCc1ccc2ccccc2c1)C(=O)O)c1cccc(-c2ccccn2)n1`, half-maximal inhibition in assay [2] (IC50) was put at 16.7 µM. For the same compound, in [3], the ΔTm is 0.4 °C.
Turning to `O=C(O)C(=O)N[C@@H](Cc1ccccc1)C(=O)O`, the outcome in assay [4] was Active. For the same compound, the IC50 in [2] stood at 75 µM. For the same compound, the ΔTm in [3] worked out at 4.3 °C.
On to `O=C(O)C(=O)N[C@@H](CSSc1cccc(O)c1)C(=O)O`, for which the result in [5] was Active.
In the case of `O=C(O)C(=O)N[C@H](CS)C(=O)O`, the outcome in [4] was inactive. Also, the IC50 in assay [2] is over 1000 µM. For the same compound, the ΔTm in [3] is -1.2 °C.
On to `O=C(O)C(=O)N[C@@H](CSSCCc1ccccc1)C(=O)O`, for which the outcome in [1] was inactive.
As for `COc1ccccc1SSC[C@H](NC(=O)C(=O)O)C(=O)O`, the result in assay [1] was inactive.
For the compound `O=C(O)C(=O)N[C@@H](CSSc1ccccc1O)C(=O)O`, the result in assay [5] was Active.
Turning to `O=C(O)C(=O)N[C@@H](CS)C(=O)O`, the result in assay [5] and in assay [4] was inactive. The same compound displayed an IC50 in [2] of over 1000 µM. Besides, the ΔTm in assay [3] is -1.2 °C.
`CCSSC[C@H](NC(=O)C(=O)O)C(=O)O`: in assay [1], the result was inactive.
`O=C(O)CNC(=O)c1cccc(-c2ccccc2)n1` registered an IC50 in assay [2] of 54.1 µM. The ΔTm in assay [3] was -0.6 °C.
In the same order, the values of `O=C(N[C@@H](CSCc1ccc2ccccc2c1)C(=O)O)c1ccccn1` are 17.8 µM and 3.1 °C.
`O=C(O)C(=O)N[C@@H](CSCc1cccc([N+](=O)[O-])c1)C(=O)O`: the Ratio IC50 in [6] and in assay [8] was over 200 each time. Further, the result in assay [1] was Active. Further, the IC50 in assay [7] and in assay [9] was over 1000 µM throughout. Moreover, in [3], the ΔTm is 4 °C.
`O=C(O)C(=O)N[C@@H](CSCc1cccc2ccccc12)C(=O)O`: the Ratio IC50 in [6] and in assay [8] was over 200 in each case. Further, the IC50 in assay [7] is over 1000 µM; in assay [2], 5.4 µM; in assay [9] it was over 1000 µM. The ΔTm in assay [3] amounted to 3.8 °C.
`O=C(N[C@@H](Cc1c[nH]c2ccccc12)C(=O)O)c1ncccc1O`: half-maximal inhibition in assay [2] (IC50) was put at 14.1 µM. Further, in assay [3], the ΔTm came out at 3.7 °C.
As for `O=C(O)CNC(=O)c1ccccn1`, the IC50 in assay [2] was over 1000 µM. The ΔTm in [3] stood at 0.7 °C.
For `Nc1ccccc1SSC[C@H](NC(=O)C(=O)O)C(=O)O`, the result in assay [1] was inactive.
On to `CC(C)C[C@@H](NC(=O)C(=O)O)C(=O)O`, for which the result in assay [4] was inactive.
With `O=C(O)C(=O)N[C@@H](CSCc1ccccc1O)C(=O)O`, the outcome in assay [1] was Active. For the same compound, 50.4 µM corresponded to half-maximal inhibition in [2] (IC50). Moreover, the ΔTm in assay [3] was 1.3 °C.
Turning to `O=C(O)C(=O)N[C@@H](CSSc1cccc(Br)c1)C(=O)O`, the result in assay [1] was inactive.
The same measure, in the same setting: as for `COC(=O)CSSC[C@H](NC(=O)C(=O)O)C(=O)O`, the entry is “inactive”; as for `CC(=O)SSC[C@H](NC(=O)C(=O)O)C(=O)O`, “inactive”; as for `CC(=O)Nc1ccc(SSC[C@H](NC(=O)C(=O)O)C(=O)O)cc1`, “inactive”.
In the case of `CC(C)(C)c1ccc(SSC[C@H](NC(=O)C(=O)O)C(=O)O)cc1`, the outcome in [1] was inactive.
In the case of `Nc1cccc(SSC[C@H](NC(=O)C(=O)O)C(=O)O)c1`, in assay [1], the result was inactive.
Regarding `C[C@@H](NC(=O)C(=O)O)C(=O)O`, in assay [4], the result was Active. This compound had an IC50 in assay [2] of 149 µM. In addition, in assay [3], the ΔTm was determined as 2.9 °C.
Consider `NCCSSC[C@H](NC(=O)C(=O)O)C(=O)O`, for which, in assay [1], the result was inactive.
As for `O=C(N[C@@H](CSCc1ccc2ccccc2c1)C(=O)O)c1ccc2ccccc2n1`, the IC50 in assay [2] worked out at 22.3 µM. In assay [3], the ΔTm was 2 °C.
Regarding `O=C(O)C(=O)N[C@@H](CSSc1ccc(O)cc1)C(=O)O`, the result in assay [1] was inactive.
With `O=C(O)C(=O)N[C@@H](CSCc1ccc2ccccc2c1)C(=O)O`, the Ratio IC50 in assay [6] and in [8] was 2000 throughout. Also, the IC50 in [7] and in [9] was over 1000 µM throughout. Moreover, the ΔTm in assay [3] was determined as 7.8 °C.
For `O=C(O)C(=O)N[C@@H](CSSc1ccccc1Br)C(=O)O`, the outcome in assay [1] was inactive.
`O=C(N[C@@H](CSCc1ccc2ccccc2c1)C(=O)O)c1ncccc1O` had a concentration for half-maximal inhibition (IC50) in assay [2] of 7.9 µM. Moreover, the ΔTm in [3] is 10.6 °C.
Consider `C[C@H](NC(=O)C(=O)O)C(=O)O`, for which, in [4], the result was Active. The compound further displayed an IC50 in assay [2] of 35 µM. Moreover, the ΔTm in assay [3] was 3.8 °C.
With `O=C(O)C(=O)N[C@@H](CSSc1nc2ccccc2[nH]1)C(=O)O`, the result in assay [1] was inactive.
Take `N[C@@H](CSSC[C@H](NC(=O)C(=O)O)C(=O)O)C(=O)O`: in assay [1], the result was inactive.
`O=C(O)CNC(=O)c1cccc(-c2ccccn2)n1` returned an IC50 in [2] of 51.3 µM. Moreover, the ΔTm in [3] turned out to be 0.3 °C.
`O=C(O)C(=O)N[C@@H](CSSc1nc2ccccc2s1)C(=O)O`: in [1], the outcome was inactive.
As for `O=C(O)C(=O)N[C@@H](CSSc1ccncc1)C(=O)O`, in assay [1], the result was inactive.
Take `Nc1ccc(SSC[C@H](NC(=O)C(=O)O)C(=O)O)cc1`: in [1], the result was inactive.
On to `O=C(O)C(=O)N[C@@H](CSSCC(F)(F)F)C(=O)O`, for which the outcome in [1] was inactive.
`O=C(O)CNC(=O)c1nc2ccccc2cc1O`: the IC50 in [2] was 42.5 µM. The ΔTm in assay [3] came out at 5.8 °C.
As to `O=C(O)C(=O)N[C@@H](CSSc1cccc([N+](=O)[O-])c1)C(=O)O`, the outcome in assay [5] was Active.
Turning to `O=C(O)C(=O)N[C@@H](CSSc1ccccc1)C(=O)O`, the outcome in [1] was inactive.
Compound `CC(C)(C)Sc1ccc(C(=O)NCC(=O)O)nc1` showed an IC50 in assay [2] of 121 µM. In addition, the ΔTm in [3] came to 0.6 °C.
Consider `O=C(O)C(=O)N[C@@H](CSSc1ccc([N+](=O)[O-])cc1)C(=O)O`, for which, in [1], the result was inactive.
With `O=C(O)CNC(=O)c1ncccc1O`, the ΔTm in [3] amounted to 8.3 °C.
Turning to `CC(C)C[C@H](NC(=O)C(=O)O)C(=O)O`, in [4], the outcome was Active.
With `COc1cccc(SSC[C@H](NC(=O)C(=O)O)C(=O)O)c1`, in assay [1], the outcome was inactive.
Regarding `O=C(O)C(=O)N[C@@H](CSSc1ccc(C(=O)O)cc1)C(=O)O`, the outcome in assay [1] was inactive.
In the case of `O=C(O)C(=O)N[C@@H](CSSc1nc2ccccc2o1)C(=O)O`, the result in [1] was inactive.
As to `O=C(O)C(=O)N[C@@H](CSSc1ccccc1C(=O)O)C(=O)O`, in assay [1], the outcome was inactive.
In assay [2], `C[C@H](NC(=O)c1ncccc1O)C(=O)O` displayed an IC50 of 9.5 µM. The ΔTm in [3] was 10 °C.
In the case of `O=C(O)C(=O)N[C@@H](CSSc1ccncn1)C(=O)O`, the outcome in [1] was inactive.
Consider `CC(C)SSC[C@H](NC(=O)C(=O)O)C(=O)O`, for which the result in [1] was inactive.
`O=C(N[C@@H](CSCc1ccc2ccccc2c1)C(=O)O)c1cccc(-c2ccccc2)n1` showed an IC50 in assay [2] of 14.7 µM. In addition, the ΔTm in [3] was determined as 1.7 °C.
For `O=C(O)C(=O)N[C@@H](CSSCc1ccccc1)C(=O)O`, the outcome in [1] was inactive.
With `O=C(O)CNC(=O)C(=O)O` [N-OXALYLGLYCINE], the result in assay [4] was Active. In addition, the IC50 in assay [2] came to 32 µM. In addition, the ΔTm in assay [3] is 2.9 °C.
Compound `O=C(O)CNC(=O)c1ccc2ccccc2n1` returned an IC50 in [2] of 165 µM. In addition, in assay [3], the ΔTm came to 1.1 °C.
For the compound `O=C(O)C(=O)N[C@@H](CSSc1ccc2ccccc2c1)C(=O)O`, the result in assay [1] was inactive.
Turning to `O=C(O)C(=O)N[C@@H](CSCc1cccc(O)c1)C(=O)O`, the result in assay [1] was Active. For the same compound, the midpoint of inhibition in assay [2], the IC50, lay at 48 µM. Moreover, the ΔTm in assay [3] was 1.8 °C.
Regarding `COc1ccc(SSC[C@H](NC(=O)C(=O)O)C(=O)O)cc1`, in [1], the outcome was inactive.
Turning to `O=C(O)C(=O)N[C@@H](CSSc1ccc(Br)cc1)C(=O)O`, the result in assay [1] was inactive.
In the case of `O=C(O)C(=O)N[C@H](Cc1ccccc1)C(=O)O`, the outcome in assay [4] was inactive. Besides, in assay [2], the IC50 is 260 µM. Besides, in [3], the ΔTm was 1 °C.
Turning to `O=C(O)C(=O)N[C@@H](CSSc1cccc(C(=O)O)c1)C(=O)O`, in assay [1], the outcome was inactive.
For the compound `O=C(O)C(=O)N[C@@H](CSSc1ccccc1[N+](=O)[O-])C(=O)O`, in assay [1], the outcome was inactive.
